DAGLB inhibitor – blocks human DAGLB lipase activity; 340,000 tested, 0.059% active; Q8NCG7; inhibition, % at 5.17 µM; HEK293T DAGLB membrane lysate, EnzChek fluorogenic substrate; in the data active means inhibition above about 34%;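 further: 0% = enzyme with vehicle and 100% = wells lacking enzyme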
TMEM16A inh – mouse TMEM16A channel inhibition, primary screen | normalized B-score (activity score, 25-100; higher = stronger inhibition) at 10 µM | AID 588511 | Q8BHY3 | HEK293 TMEM16A/YFP iodide influx fluorescence, ionomycin | 310,000 tested, 1.2% active;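 active means ratio plate-corrected score three or more library SD toward inhibition, starting fluorescence score within five deviations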;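 further: score derived from kinetic fluorescence span divided by baseline fluorescence per well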
MT1-MMP act inh – MT1-MMP (human) activation inhibition | 360,000 tested, 0.061% active | GFP/RFP ratio change, % at 20 µM | P50281 | HT1080 RFP-PRO-GFP cells, GFP/RFP ratio fluorescence, overnight; percent of plate control window, DMSO zero;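 active means GFP/RFP ratio change of at least 30% with cell ATP level not reduced by more than half and red fluorescence within 50% of control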
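Assay system: HT1080 RFP-PRO-GFP cells | Dosing: 20 µM single dose, 1% DMSO | Incubation: Cells overnight before dosing, compound overnight, 37 °C, 5% CO2 | Evaluation: GFP/RFP fluorescence ratio | Control set: DMSO-only wells and HT1080 RFP-L50D-GFP cell wells as references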
TMEM16A act – activators or potentiators of mouse TMEM16A chloride channel. 340,000 tested, 0.3% active. B-score at 10 µM. HEK293 TMEM16A/YFP-H148Q/I152L, iodide quench fluorescence; active compounds read low. Q8BHY3. AID 623877;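 active means fluorescence-ratio B-score plate-corrected deviation score at least 3 library SD below zero, with starting fluorescence score within 5 deviations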;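 further: channel opened by trigger with iodide after compound preincubation; score built on the fluorescence ratio of max minus min over baseline; more negative score means more quench and so TMEM16A activation or potentiation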
TMEM16A reconf – reconfirmed blocker of mouse TMEM16A calcium-activated chloride channel. 2,300 tested, 39% active. inhibition, % at 10 µM. shares compounds with TMEM16A inh. HEK293 TMEM16A/YFP-H148Q, iodide quench fluorescence; ionomycin added to raise cell calcium;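 active means mean duplicate percent inhibition, scaled so buffer wells are 0 and the reference blocker 100, over three buffer SD above buffer mean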
HEK293 Ca mobil – counter-screen for TMEM16A inhibitors: effect on calcium mobilization; 2,300 tested, 2% active; TMEM16A/YFP HEK293, Fluo4 calcium mobilization; shares compounds with TMEM16A inh; calcium response (% of ionomycin), % at 10 µM;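 active means duplicate-averaged calcium signal over 20% of the ionomycin maximum, relative to buffer baseline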;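 further: each well's signal is peak minus trough fluorescence divided by its pre-addition baseline; 0% = buffer wells and 100% = ionomycin wells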
Parental YFP cnt – acts in parental YFP-HEK293 cells lacking TMEM16A, counter-screen; shares compounds with TMEM16A inh; iodide YFP quench, ionomycin; YFP ratio F(max-min)/F0 at 10 µM; 2,300 tested, under 10 active; AID 652233;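 active means yellow fluorescent protein signal ratio exceeding the buffer control mean by over 5 SD of those controls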;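 further: ratio is mean of duplicate wells from kinetic YFP trace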
ClC-1 inh – selectivity of TMEM16A inhibitors: inhibition of rat ClC-1 chloride channel; shares compounds with TMEM16A inh; CHO ClC-1-YFP, iodide influx fluorescence quench; iodide control reads 0, buffer control 100; ratio percent, % at 10 µM; 2,300 tested, under 10 active;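 active means duplicate-mean ratio percent above the mean of iodide-only control wells, which defines zero, plus 5 of their SD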;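 further: higher percent means stronger block of ClC-1 iodide influx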
Target sequence (P35524 whole entry, looked up): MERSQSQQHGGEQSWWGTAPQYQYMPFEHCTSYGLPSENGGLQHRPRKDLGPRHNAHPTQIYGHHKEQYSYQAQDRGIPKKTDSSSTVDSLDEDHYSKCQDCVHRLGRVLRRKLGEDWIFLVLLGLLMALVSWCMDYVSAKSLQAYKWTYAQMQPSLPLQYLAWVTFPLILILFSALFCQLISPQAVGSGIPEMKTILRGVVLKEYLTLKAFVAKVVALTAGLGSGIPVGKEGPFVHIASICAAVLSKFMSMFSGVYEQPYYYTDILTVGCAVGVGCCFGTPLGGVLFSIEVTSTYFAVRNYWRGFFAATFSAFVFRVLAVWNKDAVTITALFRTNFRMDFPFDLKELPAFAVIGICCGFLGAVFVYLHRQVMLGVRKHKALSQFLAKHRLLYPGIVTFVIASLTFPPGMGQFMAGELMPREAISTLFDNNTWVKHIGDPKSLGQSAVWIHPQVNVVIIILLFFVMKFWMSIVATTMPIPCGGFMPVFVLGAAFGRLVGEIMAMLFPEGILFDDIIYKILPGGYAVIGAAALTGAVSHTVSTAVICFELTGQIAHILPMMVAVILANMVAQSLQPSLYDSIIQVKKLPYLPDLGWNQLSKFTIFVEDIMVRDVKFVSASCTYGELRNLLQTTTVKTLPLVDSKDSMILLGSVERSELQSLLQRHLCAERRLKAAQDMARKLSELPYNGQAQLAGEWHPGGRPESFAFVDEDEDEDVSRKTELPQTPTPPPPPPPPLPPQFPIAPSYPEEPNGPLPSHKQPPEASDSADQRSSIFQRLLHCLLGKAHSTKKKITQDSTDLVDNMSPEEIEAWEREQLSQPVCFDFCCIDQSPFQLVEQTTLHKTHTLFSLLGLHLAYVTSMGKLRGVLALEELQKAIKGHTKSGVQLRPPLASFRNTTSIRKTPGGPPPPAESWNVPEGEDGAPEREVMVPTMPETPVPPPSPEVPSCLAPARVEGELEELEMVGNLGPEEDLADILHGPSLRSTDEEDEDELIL
* hit, by the source's call; i = inactive; . = no result given. In the library only some 1.3% were active in any assay of this set; here they are far more common.

SMILES	DAGLB inhibitor	TMEM16A inh	MT1-MMP act inh	TMEM16A act	TMEM16A reconf	HEK293 Ca mobil	Parental YFP cnt	ClC-1 inh
Cc1ccc(S(=O)(=O)N2C[C@@H](C)[C@]3(C2)[C@H](O)[C@H](OC(=O)NC2CCCC2)C[C@H]2C(=O)N(c4ccccc4)C(=O)[C@H]23)cc1	-1.2	.	-3.0	.	.	.	.	.
CN1CCN(C(=O)NC2CCCN2S(=O)(=O)c2ccc(Cl)cc2)CC1 (stereo not given)	1.4	i	-1.2	i	i	i	-1.04	-1.5
S=C(NCC1CCCCC1)Nc1ccc(Oc2ccccc2)cc1	-11.0	100*	-0.5	i	20.0%*	i	-1.26	-20.5
CCC(=O)N(CC)C1=C(O)c2ccccc2C(=O)C1=O	1.1	25*	-16.8	i	25.5%*	i	-0.782	-10.5
N#Cc1c(-n2cccc2/C=N/O)sc2c1CCCC2	2.5	i	-5.8	i	.	.	.	.
O=C(Nc1c(-c2ccc3c(c2)OCO3)[nH][nH]c1=O)c1cccc(C(F)(F)F)c1	.	.	-4.1	.	.	.	.	.
O=C(CSc1ccc(Cl)cc1)N1CCN(c2ncc(C(F)(F)F)cc2Cl)CC1	-13.3	100*	5.2	i	i	i	-0.925	2.5
CCC(C)Oc1nc(C)cc(C)c1S(=O)(=O)c1ccccc1C (stereo not given)	-11.0	100*	-6.3	i	i	i	-0.623	-13.0
O=C(c1cnn2c1NC(c1ccco1)CC2C(F)(F)F)N1CCN(c2cccc(Cl)c2)CC1 (stereo not given)	-2.1	25*	-8.0	i	i	i	-0.949	-5.0
CCSc1nnc(NC(=O)c2ccc(Br)s2)s1	1.8	i	6.3	i	.	.	.	.
FC(F)(F)c1ccncc1-c1nnnn1-c1ccc(Cl)cc1	-3.2	i	-1.1	i	.	.	.	.
CCCn1c(SCC(=O)c2cc(C)n(-c3cc(C)on3)c2C)n[nH]c1=O	3.2	.	0.8	i	.	.	.	.
CCOC1=C2[C@H](c3ccc(CC)cc3)N(S(=O)(=O)c3ccc(C)cc3)C[C@H]2C(C#N)(C#N)C(C#N)(C#N)C1	.	.	-7.5	.	.	.	.	.
O=C(c1cccs1)N1CCN(C(=O)C2CCCO2)CC1 (stereo not given)	3.4	100*	-4.1	i	i	i	-1.02	3.0
O=C(c1cccc(COc2ccc(Cl)cc2Cl)c1)N1CCN(c2ccccn2)CC1	-10.6	100*	-5.7	i	i	i	-1.16	-14.0
O=C(Cc1ccc(Cl)cc1)Nc1ccncc1	0.8	25*	-8.4	i	i	i	-0.841	-14.5
CC[C@H](C)[C@H]1CNC(=S)N1CC1CCN(CCC(C)C)CC1	-1.3	.	1.7	.	.	.	.	.
CCOC(=O)CNC(=O)C(NC(=O)C1CCC(C)CC1)C(C)CC (stereo not given)	-3.2	25*	2.0	i	i	i	-1.09	-2.0
N#C/C(=N\Nc1ccccc1Cl)C(=O)c1ccccc1	11.3	100*	-0.7	i	i	i	-0.828	-16.0
O=C(COC(=O)c1ccccc1SCC(=O)NC1CCS(=O)(=O)C1)NC1CCS(=O)(=O)C1 (stereo not given)	0.8	i	0.2	i	.	.	.	.
Fc1ccc2nc(Nc3nc4c(F)cccc4s3)sc2c1	-1.2	25*	0.0	i	25.0%*	i	-0.89	-13.0
COc1cccc(OCCN2CCN(c3ncnc4c3cnn4-c3ccccc3)CC2)c1	-8.9	100*	2.7	i	i	i	-0.883	-9.5
O=C(CSC1CC(=O)N(CC(c2ccccc2)c2ccccc2)C1=O)Nc1ccc(Cl)cc1 (stereo not given)	-13.1	25*	0.6	i	i	i	-1.08	-2.5
N#Cc1c(NCc2ccccc2)ccnc1NCc1cccnc1	0.2	100*	.	i	18.5%*	i	-0.796	-9.5
